Results: ChEMBL document CHEMBL1255381, “Golgicide A reveals essential roles for GBF1 in Golgi assembly and function” (Nat Chem Biol, 2009)
Activity calls are given as the source filed them. The rule behind the calls is not given here.

Columns and labels:
[1] = tested on: Vero; experiment: Induction of depolymerization of actin microfilaments in african green monkey Vero cells at 25 uM after 30 mins by immunofluorescence method; type: functional, cell-based; conditions: Chlorocebus sabaeus
[2] = tested on: Vero; experiment: Effect on disruption of microtubules in african green monkey Vero cells at 5 ug/ml after 30 mins by immunofluorescence method; type: functional, cell-based; conditions: Chlorocebus sabaeus
In short: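 They were then fixed and immunostained for microtubules, and microtubule morphology was judged by immunofluorescence microscopy against DMSO-treated cells.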

Row | Compound | Activity [1] | Activity [2]
1 | C=C1[C@@H](C)[C@H]2[C@H](Cc3ccccc3)NC(=O)[C@]23OC(=O)/C=C/[C@H](O)CCC[C@@H](C)C/C=C/[C@H]3[C@@H]1O | Active | 
2 | COC(=O)Nc1nc2cc(C(=O)c3cccs3)ccc2[nH]1 |  | Active
